High-throughput results deposited in PubChem by Sanford-Burnham Center for Chemical Genomics.
Only some compounds are listed: those with a hit (about 3.3% of all), similar ones and a draw of the others.
SENP6 block – inhibitors of human SENP6 protease. 1.8% of 330,000 active. Recombinant SENP6 catalytic domain, aminoluciferin luminescence. AID 2599. inhibition, % at 10 µM;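 active = inhibition above about 50% at the single tested dose, limit read from the data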
SENP8 block-1 – inhibitors of human SENP8 protease. Q96LD8. recombinant SENP8, Nedd8 substrate fluorescence. inhibition, % at 20 µM. 0.64% of 360,000 active; in the data active = inhibition mostly above about 40%, no sharp cut-off; inactive = mostly below about 27%
Target sequence (Q96LD8 whole entry, looked up): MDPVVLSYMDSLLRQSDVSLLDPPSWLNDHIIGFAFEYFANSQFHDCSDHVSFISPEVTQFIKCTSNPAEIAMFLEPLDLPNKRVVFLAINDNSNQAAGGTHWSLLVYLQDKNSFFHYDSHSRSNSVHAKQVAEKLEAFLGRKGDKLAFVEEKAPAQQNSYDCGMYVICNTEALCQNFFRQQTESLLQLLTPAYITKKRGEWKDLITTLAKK
SENP1 inh – blocks the human SENP1 SUMO protease catalytic domain; inhibition, % at 10 µM; Q9P0U3; AID 624204; 0.21% of 360,000 active; recombinant SENP1 catalytic domain, CyPet-SUMO1-YPet FRET cleavage;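 active = inhibition at least 30% at 10 µM, raw YFP signal under a set limit, fluorescence ratio 0.5 to 1.5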
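Test system: recombinant human SENP1 catalytic domain, His6-tagged / Medium: pH 8 Tris buffer with EDTA, NaCl, BME, BSA, NP40, catalase / Also added: SUMO1 FRET substrate flanked by Cypet and Ypet, 25 nM / Times: 50 min reaction at room temperature / Signal: FRET, CFP and YFP emission / Control set: no-enzyme low control and enzyme-plus-DMSO high control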
SENP8 block-2 – inhibitors of human SENP8 protease; Q96LD8; purified SENP8, Z-RLRGG-aminoluciferin cleavage, luminescence; inhibition, % at 10 µM; 1.2% of 330,000 active; AID 2540; in the data active = inhibition above about 50%
SENP7 inh – blocks the human protease SENP7; Q9BQF6; recombinant SENP7, Z-RLRGG-aminoluciferin luminescence, 40 min; 1.5% of 330,000 active; inhibition, % at 5 µM;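 active = inhibition above about 50% at the single test dose, limit read from the data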
Target sequence (Q9BQF6 706-1050 limits assumed): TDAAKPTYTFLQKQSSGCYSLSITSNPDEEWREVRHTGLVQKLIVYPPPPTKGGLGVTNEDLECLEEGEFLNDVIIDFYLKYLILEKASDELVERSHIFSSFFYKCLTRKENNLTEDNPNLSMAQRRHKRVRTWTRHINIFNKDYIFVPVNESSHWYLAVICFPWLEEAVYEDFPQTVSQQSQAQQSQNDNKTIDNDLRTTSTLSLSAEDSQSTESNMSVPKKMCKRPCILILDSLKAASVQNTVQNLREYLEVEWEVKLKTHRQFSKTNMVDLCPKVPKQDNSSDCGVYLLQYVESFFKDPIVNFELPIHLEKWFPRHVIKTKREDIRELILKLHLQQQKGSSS
CendR NRP1 mod – alters CendR peptide binding to human NRP-1. 0.85% of 360,000 active. FAM-RPARPAR peptide binding to NRP-1, fluorescence polarization. inhibition, % at 25 µM. O14786;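 active = inhibition or corrected inhibition above about 18%, plus a signal ratio from 0.5 to 1.5, limit read from the data, passing the limit was not always enough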
SENP8 conf – human SENP8 inhibition, confirmed | shares compounds with SENP7 inh | inhibition, % at 12.5 µM | Recombinant SENP8, Z-RLRGG-aminoluciferin luminescence, 60 min | AID 488912 | 40% of 6,200 active;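 active = mean inhibition across replicates above about 50%, limit read from the data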
SENP6 confirm – human SENP6 inhibition, confirmed | 58% of 6,200 active | recombinant SENP6, Z-RLRGG-aminoluciferin luminescence | AID 488915 | shares compounds with SENP7 inh | inhibition, % at 12.5 µM
SENP7 confirm – human SENP7 inhibition, confirmed. shares compounds with SENP7 inh. recombinant SENP7, Z-RLRGG-aminoluciferin luminescence, 40 min. inhibition, % at 12.5 µM. 69% of 6,200 active. AID 488917
Casp3 select – selectivity test for SENP inhibitors: human caspase-3 inhibition. shares compounds with SENP7 inh. 60% of 6,200 active. AID 488918. purified caspase-3, Z-DEVD-aminoluciferin luminescence, 60 min. inhibition, % at 12.5 µM;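 active = mean inhibition above about 50%, limit read from the data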
SENP luc ctr – counter-screen for SENP inhibitors: luminescence interference; AID 488919; Pre-incubated SENP8/Z-RLRGG-aminoluciferin, luciferase luminescence interference; inhibition, % at 12.5 µM; shares compounds with SENP7 inh; 39% of 6,200 active;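 active = mean inhibition above about 50% when retested at one dose, limit read from the data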
Hits are given with their value.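 Rule for the calls, unless noted: active = mean inhibition above about 50% in the one-dose retest (limit read from the data); inactive = the rest.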

What do the screens show for `O=C(CCCc1nc2ccccc2s1)NC1CCOC1=O` (stereo unspecified)?
SENP6 block: inactive; SENP8 block-1: inactive; SENP1 inh: inactive; SENP8 block-2: inactive; SENP7 inh: inactive; CendR NRP1 mod: inactive

How did C=Cc1ccc(CC2(C)C(=O)Nc3ccc(-c4cccnc4)cc32)cc1 (stereo unspecified) do in these assays?
SENP8 block-1: inactive; SENP1 inh: inactive; CendR NRP1 mod: inactive

How did O=C(Nc1nnc(CCc2ccccc2)s1)c1ccc(F)cc1 do in these assays?
SENP6 block: inactive; SENP8 block-1: inactive; SENP1 inh: inactive; SENP8 block-2: inactive; SENP7 inh: inactive; CendR NRP1 mod: inactive

How did Clc1ccc(-c2nc(-c3cnccn3)no2)cc1 do in these assays?
SENP6 block: 96; SENP8 block-1: inactive; SENP1 inh: inactive; SENP8 block-2: 90; SENP7 inh: 98; CendR NRP1 mod: inactive; SENP8 conf: 90; SENP6 confirm: 93; SENP7 confirm: 101; Casp3 select: 97; SENP luc ctr: 56

Results for O=C(O)c1ccc(CSc2nc3c(c(=O)[nH]2)CCC3)cc1 ?
SENP8 block-1: inactive; SENP1 inh: inactive; CendR NRP1 mod: inactive

What do the screens show for `CCn1nc2cc(C(=O)NCc3cc(C(F)(F)F)cc(C(F)(F)F)c3)ccc2c1OC`?
SENP6 block: inactive; SENP8 block-1: inactive; SENP1 inh: inactive; SENP8 block-2: inactive; SENP7 inh: inactive; CendR NRP1 mod: inactive

What do the screens show for `O=C(N/N=C/c1ccc2c(c1)OCO2)c1cccs1`?
SENP6 block: 76; SENP8 block-1: inactive; SENP1 inh: inactive; SENP8 block-2: 84; SENP7 inh: 89; CendR NRP1 mod: inactive; SENP8 conf: 92; SENP6 confirm: 93; SENP7 confirm: 100; Casp3 select: 94; SENP luc ctr: 90

How did O=c1c2ccccc2oc2cc(C#CC3(O)CCCCC3)ccc12 do in these assays?
SENP6 block: 98.1; SENP8 block-1: inactive; SENP1 inh: inactive; SENP8 block-2: 95.5; SENP7 inh: 99.0; CendR NRP1 mod: inactive; SENP8 conf: 97.9; SENP6 confirm: 98.8; SENP7 confirm: 102.5; Casp3 select: 93.9; SENP luc ctr: 75.3

What do the screens show for `CCN1/C(=C\C=C(C(C)=O)C(C)=O)Sc2ccccc21`?
SENP6 block: inactive; SENP8 block-1: inactive; SENP1 inh: inactive; SENP8 block-2: inactive; SENP7 inh: inactive; CendR NRP1 mod: inactive

How did CN1C(=O)S/C(=C/c2ccc(OCc3cccc(C(=O)O)c3)cc2)C1=O do in these assays?
SENP6 block: 92; SENP8 block-1: inactive; SENP1 inh: inactive; SENP8 block-2: 78; SENP7 inh: 57; CendR NRP1 mod: inactive; SENP8 conf: 62; SENP6 confirm: 67; SENP7 confirm: 58; Casp3 select: inactive; SENP luc ctr: inactive

What do the screens show for `Cc1ccc(N/C=C/C(=O)c2ccco2)c(O)c1`?
SENP6 block: inactive; SENP8 block-1: inactive; SENP1 inh: inactive; SENP8 block-2: inactive; SENP7 inh: 56; CendR NRP1 mod: inactive; SENP8 conf: 55; SENP6 confirm: 53; SENP7 confirm: 84; Casp3 select: 62; SENP luc ctr: inactive

What do the screens show for `CC(C)c1nnc(NC(=O)CC(=O)Nc2ccccc2C(=O)O)s1`?
SENP6 block: 81; SENP8 block-1: inactive; SENP1 inh: inactive; SENP8 block-2: 71; SENP7 inh: 78; CendR NRP1 mod: inactive; SENP8 conf: 87; SENP6 confirm: 87; SENP7 confirm: 98; Casp3 select: 94; SENP luc ctr: 86

Results for Cc1ccc(C)c(S(=O)(=O)NC2CCSC2=O)c1 (stereo unspecified) ?
SENP6 block: inactive; SENP8 block-1: inactive; SENP1 inh: inactive; SENP8 block-2: inactive; SENP7 inh: inactive; CendR NRP1 mod: inactive

What do the screens show for `O=C(Nc1nc2ccccc2[nH]1)c1cc(F)cc(F)c1`?
SENP6 block: 55.4; SENP8 block-1: inactive; SENP1 inh: inactive; SENP8 block-2: inactive; SENP7 inh: 54.2; CendR NRP1 mod: inactive; SENP8 conf: inactive; SENP6 confirm: inactive; SENP7 confirm: 73.0; Casp3 select: 66.0; SENP luc ctr: inactive

Results for CCc1ccc(C(O)c2ncc(-c3cccc(F)c3)[nH]2)cc1 (stereo unspecified) ?
SENP8 block-1: inactive; SENP1 inh: inactive; CendR NRP1 mod: inactive

How did Cc1ccc(-n2c(C)cc(C3=NNC(=NC4CC4)SC3)c2C)cc1C do in these assays?
SENP6 block: inactive; SENP8 block-1: inactive; SENP1 inh: inactive; SENP8 block-2: 56; SENP7 inh: inactive; CendR NRP1 mod: inactive; SENP8 conf: 82; SENP6 confirm: 84; SENP7 confirm: 93; Casp3 select: 74; SENP luc ctr: 53

What do the screens show for `O=C(Nc1ccccc1)Nc1cccc(NC(=O)Nc2ccccc2)c1F`?
SENP6 block: inactive; SENP8 block-1: inactive; SENP1 inh: inactive; SENP8 block-2: inactive; SENP7 inh: inactive; CendR NRP1 mod: inactive

Results for NC(CC(=O)OC1CCCCC1)C(=O)OC1CCCCC1 (stereo unspecified) ?
SENP6 block: 77; SENP8 block-1: inactive; SENP1 inh: inactive; SENP8 block-2: inactive; SENP7 inh: inactive; CendR NRP1 mod: inactive; SENP8 conf: inactive; SENP6 confirm: inactive; SENP7 confirm: inactive; Casp3 select: inactive; SENP luc ctr: inactive

How did CCN(CC)C(=O)C1=C(C)N(Cc2ccccc2)C(=O)C(CC(=O)NCc2cccc3ccccc23)C1 (stereo unspecified) do in these assays?
SENP8 block-1: inactive; SENP1 inh: inactive; CendR NRP1 mod: inactive

How did CCCCn1c(NC(=O)c2ccccc2Cl)c(C#N)c2nc3ccccc3nc21 do in these assays?
SENP6 block: 96.0; SENP8 block-1: inactive; SENP1 inh: inactive; SENP8 block-2: 93.9; SENP7 inh: 70.2; CendR NRP1 mod: inactive; SENP8 conf: 75.8; SENP6 confirm: 89.7; SENP7 confirm: 78.2; Casp3 select: inactive; SENP luc ctr: inactive

Results for COC(=O)c1ccccc1NC(=O)Nc1cccnc1 ?
SENP6 block: 77; SENP8 block-1: inactive; SENP1 inh: inactive; SENP8 block-2: 59; SENP7 inh: inactive; CendR NRP1 mod: inactive; SENP8 conf: inactive; SENP6 confirm: 72; SENP7 confirm: 95; Casp3 select: 92; SENP luc ctr: 70

What do the screens show for `CCCN1C=CC(=C/C=C(\C#N)C(=O)OCC)C=C1`?
SENP6 block: inactive; SENP8 block-2: inactive; SENP7 inh: inactive
